# High-throughput results (PubChem BioAssay)
# The list is not random: actives were taken first. Their share in the collection is about 3.1%.
# KCNK9 inh: inhibitors of human KCNK9 two-pore domain potassium channel | Q9NPC2 | HEK293 KCNK9, FluxOR thallium flux fluorescence; hits give low values | B-score at 10 µM | 1.2% of 310,000 active | AID 488922;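 active means ratio B-score over 3 SD below the library mean, with starting fluorescence within 5 SD of its mean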;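 further: negative B-score means less thallium flux so channel inhibition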
# KCNQ1 pot: potentiates or activates the human KCNQ1 potassium channel; 0.35% of 310,000 active; CHO-K1 KCNQ1, thallium flux FluxOR fluorescence; hits give high values; B-score at 10 µM; AID 2648;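 active means fluorescence ratio B-score, a plate-corrected score, at least three library SD, with initial intensity B-score within 5 SD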
#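 Material: CHO-K1 cells stably expressing KCNQ1. Medium: assay buffer for compound exposure, DMSO matched across wells. Reagent: K+/Tl+ depolarizing stimulus. Compound dosing: single-concentration screen. Times: 37 °C overnight plating, 90-min dark dye load, 20-min compound pretreatment. Technique: FluxOR Tl+ flux fluorescence.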
# KCNQ1 inh: inhibitors of human KCNQ1 potassium channel | P51787 | CHO-K1 KCNQ1, FluxOR thallium flux fluorescence; hits give high values | B-score at 10 µM | 1.3% of 310,000 active | AID 2642;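 active means compounds whose thallium flux B-score, printed positive for inhibition, exceeds three library SD while starting fluorescence stays within three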;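 further: channel opened by potassium depolarization with thallium stimulus after 20 min compound exposure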
# KCNK3 inh: human KCNK3 channel inhibition, primary screen; B-score at 10 µM; CHO-KCNK3 thallium flux, FluxOR fluorescence; hits give low values; 0.84% of 340,000 active;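 active means B-score under library mean minus 4 SD, starting fluorescence ratio at most library mean plus 5 SD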;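 further: more negative B-score means stronger inhibition of thallium flux through KCNK3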
# Target sequence (O14649 whole entry, looked up): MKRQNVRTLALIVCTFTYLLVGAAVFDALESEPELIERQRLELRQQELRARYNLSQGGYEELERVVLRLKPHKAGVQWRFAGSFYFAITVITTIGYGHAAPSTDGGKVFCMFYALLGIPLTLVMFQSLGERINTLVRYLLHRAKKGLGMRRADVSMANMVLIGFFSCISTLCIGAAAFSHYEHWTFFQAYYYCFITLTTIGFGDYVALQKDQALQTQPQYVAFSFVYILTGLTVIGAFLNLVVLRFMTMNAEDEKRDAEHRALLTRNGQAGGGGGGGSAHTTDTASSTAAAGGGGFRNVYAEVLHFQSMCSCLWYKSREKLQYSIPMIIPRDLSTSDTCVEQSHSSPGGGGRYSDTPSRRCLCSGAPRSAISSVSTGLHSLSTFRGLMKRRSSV
# hERG protect: hERG (human) protection from proarrhythmic block | 0.51% of 310,000 active | Q12809 | CHO-hERG, FluxOR thallium flux, dofetilide IC70 present | AID 1511 | activation (rescue from dofetilide block), less the hit threshold, % at 10 µM;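 active means activation above the mean of controls blocked by dofetilide plus 5 SD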;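 further: thallium influx through hERG after potassium depolarization seen as dye fluorescence rise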
# KCNK9 inh conf: confirmation of human KCNK9 potassium channel inhibitors. shares compounds with KCNK9 inh. HEK293 KCNK9 cells, FluxOR thallium flux fluorescence. inhibition, % at 10 µM. 43% of 4,900 active;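 active means thallium signal inhibited by more than 5 SD of the compound-free buffer control wells, on both duplicate plates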;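 further: 0% = assay buffer control wells without compound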
# Kir21 sel: tests whether KCNK9 modulators also affect mouse Kir2.1; shares compounds with KCNK9 inh; AID 492993; 4% of 4,900 active; inhibition, % at 10 µM; Kir2.1 cells, FluxOR thallium flux fluorescence;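 active means thallium signal drop more than 5 SD beyond the mean of the no-compound control wells, seen in both duplicate plates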;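 further: signal is fluorescence rise after thallium addition divided by baseline fluorescence; plate controls were assay buffer only for no effect and full block by chlorpromazine control for full effect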
# KCNK9 uninduced: non-induced cell nonspecific activity of KCNK9 modulators. shares compounds with KCNK9 inh. non-induced KCNK9-HEK293, FluxOR thallium flux. inhibition, % at 10 µM. 40% of 4,900 active;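 active means thallium signal drop beyond 5 SD of the untreated control mean, on both duplicate plates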;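 further: plate controls were buffer only IC0 wells for no effect and SID17386958 at its maximal inhibitory level for full effect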
# An asterisk follows results filed as active; i = inactive; x = no result shown.
SMILES,KCNK9 inh,KCNQ1 pot,KCNQ1 inh,KCNK3 inh,hERG protect,KCNK9 inh conf,Kir21 sel,KCNK9 uninduced
Cc1cccc(NC(=O)C2C(c3ccccc3)C2(Cl)Cl)c1 (stereo not given),i,i,i,i,-11.5,i,i,i
COc1ccc(-c2n(CC(=O)OC3CC(C)CCC3C(C)C)c3ccccc3[n+]2C)cc1 (stereo not given),-16.9*,i,11*,i,-30.9,73.0%*,80.0%*,i
CCOC(=O)c1ccc(N/C(=N\S(=O)(=O)c2ccccc2C)c2ccccc2)cc1,-8.43*,i,i,i,-17.5,39.0%*,i,28.5%*
O=C(Nc1cccc(NC(=O)c2cc([N+](=O)[O-])ccc2Cl)n1)c1cc([N+](=O)[O-])ccc1Cl,-8.18*,i,i,-9.92*,-12.4,i,i,25.5%*
COc1cccc(N2CCN(CC(=O)NC3=Nc4ccccc4N=C(C)C3c3ccccc3)CC2)c1 (stereo not given),-14.4*,i,i,i,-8.4,54.0%*,i,28.5%*
CCc1ccc(NC(=O)C2CCN(S(=O)(=O)c3ccc4c(c3)NC(=O)C(C)S4)CC2)cc1 (stereo not given),i,i,i,i,-10.9,x,x,x
O=S(=O)(CC12C3C4C5C1C2C(Br)(C43)C51OCCO1)c1ccccc1 (stereo not given),i,i,i,i,-8.6,x,x,x
Cc1ccc(SCc2c(C#N)c3ccccc3n2C)cc1,-11.5*,i,i,-9.85*,-4.4,57.0%*,i,46.0%*
N/C(=N\OC(=O)c1cccc(Cn2cc(C(F)(F)F)ccc2=O)c1)c1ccccc1,i,i,i,i,-7.2,x,x,x
CCOc1ccc2[nH]c(=O)c(CN(CCc3ccccc3)C(=O)N3CCCC3)cc2c1,i,i,i,i,-11.2,i,i,i
O=C(Nc1cccnc1Cl)c1cccnc1Cl,i,i,i,i,-2.4,x,x,x
O=[N+]([O-])c1cc(/C=N\Nc2ccccn2)ccc1Cl,i,i,i,i,-4.8,x,x,x
Clc1cccc(CN2CCN(Cc3nc(CCc4ccccc4)no3)CC2)c1,i,i,i,i,-6.5,i,i,i
Cc1ccc(C(=O)OCC(=O)Nc2ccccc2)cc1S(=O)(=O)N1CCCCC1,x,x,x,i,x,x,x,x
N#CCSc1nc2c(c(=O)n1Cc1ccco1)C1(CCCC1)Cc1ccccc1-2,-14.5*,i,6*,i,-3.6,54.5%*,i,33.0%*
CCC(SC1=NCCS1)C(=O)Nc1nnc(-c2ccccc2OC)s1 (stereo not given),-10.2*,i,i,i,-6.7,30.0%*,i,33.5%*
O=C(NN1C(=O)C2C3C=CC(C3)C2C1=O)c1ccccc1 (stereo not given),i,i,i,i,-7.8,x,x,x
CN(Cc1ccccc1)C(=O)c1cccc(NC(=O)Cc2cccc(NC(=O)C3CCN(C(=O)c4ccccc4)CC3)c2)c1,x,x,x,i,x,x,x,x
COc1ccc(N(C)S(=O)(=O)c2cccc(C(=O)NCc3ccc(C)cc3)c2)cc1,x,x,x,i,x,x,x,x
CCOC(=O)C(C(=O)Cc1ccccc1)c1ccccc1 (stereo not given),x,x,x,i,x,x,x,x
CCc1ccc(NC(=O)c2onc(C)c2Cl)cc1,i,i,i,i,-8.0,x,x,x
NC(=O)SCC(=O)Nc1cccc(Cl)c1,-10.3*,i,i,i,0.0,57.5%*,i,36.5%*
COc1cccc(-c2nc(CS(=O)(=O)CC(=O)NC3CCCC3)c(C)o2)c1,i,i,i,i,-8.3,x,x,x
COc1ccc(CNC(=O)Cn2cccc2C(=O)c2ccccc2)cc1,i,i,i,i,-6.7,x,x,x
CC(OC(=O)c1ccc(F)c(S(=O)(=O)N2CCOCC2)c1)C(=O)NCC1CCCCC1 (stereo not given),x,x,x,i,x,x,x,x
SMILES,KCNK9 inh,KCNQ1 pot,KCNQ1 inh,KCNK3 inh,hERG protect,KCNK9 inh conf,Kir21 sel,KCNK9 uninduced
Cc1cc(C)cc(C(=O)N2CC(C)SC2=Nc2cccc(S(=O)(=O)N(C)C)c2)c1 (stereo not given),-12.5*,i,i,i,-1.3,63.5%*,i,34.5%*
CC(=O)C1N=NCC1c1ccccc1 (stereo not given),x,x,x,i,x,x,x,x
Clc1cccc(OCCN2CCN(CCOc3cccc(Cl)c3)CC2)c1,i,i,i,i,-23.3,i,i,i
C/C(N)=C(/C#N)C(=O)COC(=O)c1cccc2ccccc12,i,i,i,i,-5.6,x,x,x
COc1ccc(S(=O)(=O)n2nc(-c3cc(OC)c(OC)c(OC)c3)cc2N)cc1OC,x,x,x,i,x,x,x,x
Fc1ccccc1OCCCCSc1ncccn1,i,i,i,i,-14.1,x,x,x
Clc1ccc(Cl)c2sc(N3CCCC3)nc12,i,i,i,i,-8.8,x,x,x
COc1ccc2c(c1)OCC(O)(c1ccccc1)C2=O (stereo not given),x,x,x,i,x,x,x,x
COc1ccc(NC(=O)Nc2ccc3c(c2)C(=O)N([C@H](C)CO)C[C@H](C)[C@@H](CN(C)C(=O)Nc2ccccc2)O3)cc1,x,x,x,i,x,x,x,x
Cc1ccc(C(=O)N2CC(C)SC2=Nc2cccc(S(=O)(=O)N(C)C)c2)cc1 (stereo not given),i,i,i,i,-9.6,x,x,x
CC(=O)c1ccc(NC(=O)c2sc3nc(N4CCOCC4)c4c(c3c2N)CCCC4)cc1,i,i,i,i,-7.1,x,x,x
Cc1cc(C)cc(NC(=O)NCC2CCN(Cc3cc(C)ccc3C)CC2)c1,i,i,i,i,-9.1,x,x,x
O=C1c2ccncc2C(=O)N1Cc1cccc(Cl)c1,i,i,i,i,-1.8,x,x,x
CCCCCCCc1c(C#N)c(N)[nH]c(=S)c1C#N,i,i,7*,i,-18.9,i,i,i
Cc1ccc2c(c1)N(CCCC(=O)NCCC1=CCCCC1)C(=O)CO2,i,i,i,i,-6.6,i,i,i
CCOC(=O)C1=C(Cc2ccc(C)cc2)C(=O)c2ccccc2C1=O,i,i,i,x,2.9,x,x,x
Cc1cccc(C(=O)NN2C(=O)C3C(c4ccccc4)C=CC(c4ccccc4)C3C2=O)c1 (stereo not given),-12.9*,i,i,i,1.2,41.0%*,i,i
